# Shown are actives, neighbours in structure and some others; about 2.1% of the full set was active somewhere.
# APJ antagonist: antagonists of human apelin receptor APJ, primary screen, CHO-K1 cells, beta-arrestin complementation, luminescence | P35414 | inhibition, % at 20 µM | actives 0.32% (n = 330,000) | AID 2521, 2010;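 active means inhibition above about 40% at 20 µM, limit read from the data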;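 further: cells challenged with 10 nM apelin-13 agonist together with compound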
# Target sequence (P35414 whole entry, looked up): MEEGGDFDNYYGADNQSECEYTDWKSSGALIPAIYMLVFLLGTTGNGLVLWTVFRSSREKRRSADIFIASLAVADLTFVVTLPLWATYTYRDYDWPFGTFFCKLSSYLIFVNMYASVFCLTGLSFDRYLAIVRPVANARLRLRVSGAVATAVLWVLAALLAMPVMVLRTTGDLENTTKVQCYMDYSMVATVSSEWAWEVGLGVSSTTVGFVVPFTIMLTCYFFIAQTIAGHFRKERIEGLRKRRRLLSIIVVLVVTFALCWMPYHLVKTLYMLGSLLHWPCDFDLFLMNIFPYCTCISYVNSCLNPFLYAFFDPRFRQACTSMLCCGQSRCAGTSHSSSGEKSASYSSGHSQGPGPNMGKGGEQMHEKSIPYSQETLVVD
# EBI2 block: EBI2 receptor antagonists, beta-arrestin recruitment, primary screen, cell-based, luminescence, 7a,25-OHC stimulation, uHTS | AID 651636, 2012 | 7a,25-OHC stimulated | actives 0.81% (n = 360,000) | inhibition, % at 5 µM; in the data active means inhibition above about 38%;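 further: enzyme fragment complementation signal reports receptor beta-arrestin coupling in cells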
# m5-HT2A agonist: mouse Htr2a agonists via beta-arrestin recruitment, primary screen, cell-based, luminescence; 5-hydroxytryptamine receptor 2A (Mus musculus), P35363; CHO-K1 mHTR2A beta-arrestin complementation; percent of 30 µM serotonin response; activation, % at 7.6 µM; actives 0.66% (n = 360,000); AID 624169, 2012;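 active means activation above a run cutoff, the mean activation of all tested compounds plus 3 SD, cut at about 14% in these data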
# CXCR6 block: CXCR6 receptor inhibitors, primary screen, cell-based, beta-arrestin, luminescence, CHO-K1 PathHunter, 1536-well; inhibition, % at 20 µM; actives 0.36% (n = 360,000); C-X-C chemokine receptor type 6 (Homo sapiens), O00574; in the data active means inhibition above about 34%, passing the limit was not always enough;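 further: antagonist mode with CXCL16 agonist at 10 nM final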
# APJ agonist: agonists of human apelin receptor APJ, primary screen, CHO-K1 cells, PathHunter beta-arrestin, luminescence | AID 2520, 2010 | activation, % at 20 µM | P35414 | 0% DMSO wells, 100% apelin | actives 0.11% (n = 330,000);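 active means activation more than six SD over the plate average, tested at 20 µM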
#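 Assay system: engineered CHO-K1 APJ arrestin reporter cells; Amount: 1000 CHO-K1 reporter cells seeded per well; Dosing: one dose, 20 µM compound, 1% DMSO; Times: compound stimulation 90 min at 25 °C, detection 60 min; Measured by: luminescent beta-gal fragment complementation, chemiluminescent substrate; Read-out: APJ–arrestin association signal; Controls: DMSO vs Apelin-13 10 nM.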
# CCR6 antagonist: CCR6 receptor antagonists, primary screen, cell-based, CHO-K1, luminescence, beta-arrestin, uHTS | actives 0.49% (n = 340,000) | C-C chemokine receptor type 6 (Homo sapiens), P51684 | CHO-K1 CCR6 PathHunter beta-arrestin, CCL20-stimulated | inhibition, % at 20 µM | AID 493098, 2011;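 active means compounds whose inhibition of the agonist-driven luminescence signal at 20 µM reaches about 50%, limit read from the data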;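 further: cells stimulated with CCL20 at 14 nM final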
# Numbers stand for hits; n = inactive; x = no result shown; ! = not active in a repeat.
SMILES,APJ antagonist,EBI2 block,m5-HT2A agonist,CXCR6 block,APJ agonist,CCR6 antagonist
COc1ccc(/C=C/C(=O)N2CCN(c3ccccn3)CC2)cc1OC,n,n,n,n,n,n
COc1cccc(C2C(C(N)=O)=C(C)Nc3nc(CCCO)nn32)c1 (stereo not given),n,n,n,n,n,n
COc1ccc(CN2C(=O)C(Cc3ccccc3)Nc3ncnc(N4CCCCC4)c32)cc1 (stereo not given),n,n,n,n,n,n
Cc1[nH]c2ccccc2c1C1=CC(=O)C=CC1=O,x,n,n,70.1,x,x
CCC[C@@H]1C[C@@H](C(=O)NC(C(C)Cl)[C@H]2O[C@H](SC)[C@H](O)[C@@H](O)[C@H]2O)N(C)C1 (stereo not given in full),n,n,40,n,n,n
COc1ccc(C(=O)/C(C#N)=N/Nc2ccc([N+](=O)[O-])cc2)cc1,73,n,n,67,n,76
CCOc1cc(C=C(C(=O)OC)C(=O)OC)ccc1OCc1ccc([N+](=O)[O-])cc1,n,58.6,n,n,n,n
CCc1ccc(S(=O)(=O)/N=C2\C=C(Nc3cccc(C(=O)O)c3)C(=O)c3ccccc32)cc1,n,n,n,n,n,n
Cc1cc(N(C)/N=C/c2ccccc2O)nc(-c2ccccc2O)n1,n,n,n,42.0,n,56.0
CN1C2C=C(N(CCc3c[nH]c4ccccc34)C(=O)c3ccc(Cl)cc3)CC1CC2 (stereo not given),n,60.9,n,n,n,n
O=C(O)c1ccccc1NS(=O)(=O)c1ccc(N/N=C/c2ccc(O)c(O)c2)c([N+](=O)[O-])c1,x,n,n,n,x,50
C[C@H](NC(=O)COc1ccccc1)C(=O)OCC(=O)c1cc2ccccc2o1,x,n,n,48,x,76
NS(=O)(=O)c1ccc(NC(=O)c2ccc(F)cc2F)c(NC(=O)c2ccc(F)cc2F)c1,n,n,n,n,n,50.7
Cc1nc2ccc(C(=O)N/N=C/c3cc([N+](=O)[O-])ccc3O)cc2[nH]1,n,n,n,n,n,59
COc1cc2ccccc2cc1C(=O)NC1CCCC1,n,n,n,n,n,n
CC(C)C(NC(=O)/C(=C/c1ccco1)NC(=O)c1ccc(Br)o1)C(=O)O (stereo not given),n,n,n,n,n,n
Cc1ccc(CN2C(=O)C(Cc3ccccc3)Nc3ncnc(N4CCCCC4)c32)cc1 (stereo not given),n,n,n,41.2!,n,50.7
C=C(CN(C)C)C(=O)c1ccc(C)cc1C,x,n,n,88,x,108
Cc1ccc(NCc2ccc(O)c3ncccc23)cc1,n,n,n,n,n,n
COc1ccccc1C1NC(=O)NC(C)=C1C(=O)OC1CCCCC1 (stereo not given),n,n,15.4,n,n,n
Cc1ccc(NC(=O)c2cc(S(=O)(=O)N3CCc4ccccc43)cn2C)cc1,n,n,n,n,n,n
O=C(CSc1nnc(-c2ccccc2)n1-c1ccc(Cl)cc1)N/N=C/c1ccccc1C(=O)O,n,n,n,n,n,n
COc1ccccc1NC(=O)c1ccc(NC(=O)C2CC2C)cc1 (stereo not given),n,n,n,n,n,n
Cc1cn(-c2cc(C(=O)Nc3ccc(C)c(NC(=O)C(=O)c4c[nH]c5ccccc45)c3)cc(C(F)(F)F)c2)cn1,n,n,17!,n,n,n
Cc1ccc(-n2c(=O)c3ccc(C(=O)NCc4ccco4)cc3n(Cc3ccccc3C#N)c2=O)cc1,86,n,n,n,n,n
SMILES,APJ antagonist,EBI2 block,m5-HT2A agonist,CXCR6 block,APJ agonist,CCR6 antagonist
CSc1nc(-c2ccccc2)cn1-c1ccc(NC(C)=O)cc1,n,n,n,n,n,n
C=C(CN(C)C)C(=O)c1cc(OC)c(OC)cc1OC,x,n,n,38,x,63
O=C(CSc1ccc(Cl)cc1)Nc1ccccc1,x,n,n,n,x,x
CC(NNC(=S)N1CCN(c2ccccn2)CC1)c1nccc2ccccc12 (stereo not given),x,n,n,n,x,64
CC(CCN1CCN(CCO)CC1)c1ccccc1 (stereo not given),n,n,n,n,n,n
CC1CCc2c(sc(NC(=O)c3ccc(-c4ccccc4[N+](=O)[O-])o3)c2C#N)C1 (stereo not given),n,n,n,n,n,58
Cc1ccc2c(c1)c(C1=c3ccccc3=NC1=O)c(O)n2C,n,n,n,n,n,50.8
COc1ccc(/C=C/C2=NNC(=O)CC2)cc1,n,n,n,n,n,76.6
COc1ccc(CNC(=O)c2onc(C)c2Cl)cc1,n,n,n,n,n,n
OC(COc1c(Cl)cc(Cl)cc1Cl)CN1CCCCC1 (stereo not given),n,n,n,n,n,69.3
CC(=O)NC(c1ccc(C)cc1)c1cc([N+](=O)[O-])c2cccnc2c1O (stereo not given),n,n,n,48,n,x
CCOc1ccc(C(=O)Nc2nnc(NC(=S)Nc3ccccc3)s2)cc1,n,n,n,n,n,n
COc1ccc(-c2sc(NC(=O)c3ccc(C)cc3)nc2-c2ccc([N+](=O)[O-])cc2)cc1,n,n,n,n,n,52
CCCCCCOC(=O)c1ccc(OC(=O)c2cccnc2)cc1,n,n,22,n,n,n
O=C1c2[nH]nc(-c3ccccc3O)c2C(c2cccc(Cl)c2)N1Cc1ccco1 (stereo not given),n,n,15,n,n,n
COc1ccc(N2CCN(C(=O)c3ccc(Br)cc3)CC2)c([N+](=O)[O-])c1,n,71.5,n,n,n,n
C=CCNC(=O)/C(C#N)=C\c1cc(Cl)c(O)c(OCC)c1,x,n,n,n,x,n
CN(C)c1ccc(/C=C2/C[N+](C)(C)C/C(=C/c3ccc(N(C)C)cc3)C2=O)cc1,x,n,n,48.9,x,62.4
CNC(=S)NNC(=O)CCn1nc(C)c(Br)c1C,n,n,n,n,n,n
C=CCN(c1ccccc1OC)S(=O)(=O)c1cccc(C(=O)Nc2nnc(C3CC3)s2)c1,n,n,n,n,n,n
N#CC1=C(N)C2=CCCC[C@H]2[C@H](c2ccc(Br)cc2)C1(C#N)C#N,x,n,n,46,x,68
CC(C)OCc1c(C(=O)Nc2nccs2)oc2ccccc12,n,n,n,n,n,n
Cc1cc(C(=O)N/N=C/c2cc(Cl)cc([N+](=O)[O-])c2O)c2ccccc2n1,n,54.2,n,n,n,n
O=[N+]([O-])c1ccc(O)c(/C=N/Nc2nn[nH]n2)c1,n,n,n,44,n,x

# Screens: PubChem, several laboratories
